Activity calls are given as the source filed them. The rule behind the calls is not given here.

The values that follow come from ChEMBL document CHEMBL3244105, “Antiparasitic agents. 3. Synthesis and anthelmintic activities of novel 2-pyridinyl-5-isothiocyanatobenzimidazoles” (1979).

The subject of assay [1] is Heligmosomoides polygyrus. The experiment in a line: Nematocidal activity against Nematospiroides dubius infected in CF1 mouse assessed as clearance of worm burden at 0.2% dosed through diet for 4 days dosed 16 days post infection by press-plate technique. The assay is classed as functional. The method, boiled down: (§1)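 Primary oral mouse screen. Compound was given mixed in the diet. Tapeworm (taeniacidal) and N. dubius nematode activity were each scored as percent clearance of worms.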

Assay [2] relates to gastrointestinal nematodes (Ovis aries). The experiment in a line: Anthelmintic activity against gastrointestinal nematodes infected in sheep assessed as reduction of fecal egg count at 50 mg/kg, po measured up to 7 days relative to control. The arrangement: scale not given: the % may be the effect or the level left.
The subject of assay [3] is Rodentolepis nana. The experiment in a line: Anthelmintic activity against Hymenolepis nana infected in CF1 mouse assessed as clearance of worm burden assessed as clearance of worm burden at 0.2% dosed through diet for 4 days dosed 16 days post infection by press-plate technique. The assay is classed as functional. In short, it runs like this: as §1
The test system of assay [4] is Taenia pisiformis. The experiment in a line: Anthelmintic activity against Taenia pisiformis infected in dog assessed as reduction of fecal egg count. The format is functional, organism-based.
Assay [5] deals with Moniezia. Kind of assay: Anthelmintic activity against Moniezia sp. infected in sheep assessed as reduction of fecal egg count. The assay is classed as functional.
Assay [6] has as its system gastrointestinal nematodes (Ovis aries). The experiment in a line: Anthelmintic activity against gastrointestinal nematodes infected in sheep assessed as reduction of fecal egg count at 200 mg/kg, po measured up to 7 days relative to control. On the set-up: scale not given: the % may be the effect or the level left.
For assay [7] the test system is unchanged. The experiment in a line: Anthelmintic activity against gastrointestinal nematodes infected in sheep assessed as reduction of fecal egg count at 25 mg/kg, po measured up to 7 days relative to control. The arrangement: scale not given: the % may be the effect or the level left.
Assay [8] has the same test system. The experiment in a line: Anthelmintic activity against gastrointestinal nematodes infected in sheep assessed as reduction of fecal egg count at 43 mg/kg, po measured up to 7 days relative to control. On the set-up: scale not given: the % may be the effect or the level left.
In assay [9] the test system is Rodentolepis nana. Kind of assay: Anthelmintic activity against Hymenolepis nana infected in CF1 mouse assessed as clearance of worm burden at 0.03% dosed through diet for 4 days dosed 16 days post infection by press-plate technique. The format is functional, organism-based. In short, it runs like this:
as §1

Assay [10] relates to Heligmosomoides polygyrus. The experiment in a line: Nematocidal activity against Nematospiroides dubius infected in CF1 mouse assessed as clearance of worm burden at 0.03% dosed through diet for 4 days dosed 16 days post infection by press-plate technique. The format is functional, organism-based. In short, it runs like this:
as §1

For the compound `Cc1ccnc(-c2nc3cc(N=C=S)ccc3[nH]2)c1`, the outcome in assay [1] was inactive. In addition, the Activity was 0% in assay [2] and 25% in assay [3].

As for `S=C=Nc1ccnc(-c2nc3ccccc3[nH]2)c1`, in [1], the result was inactive. Besides, the Activity in [2] was determined as 0%; in assay [3], 50%.

Consider `S=C=Nc1ccnc(-c2nc3cc(N=C=S)ccc3[nH]2)c1`, for which the result in [1] was inactive. The Activity in [2] and in [3] was 0% each time.

Turning to `S=C=Nc1ccc2[nH]c(-c3ccccn3)nc2c1` [listing 1 of 2 here], the result in [4], in [5] and in assay [1] was inactive.

Take `COc1ccnc(-c2nc3cc(N=C=S)ccc3[nH]2)c1`: the outcome in assay [1] was inactive. In addition, the results for the Activity in assay [2] and in assay [3] were 0% and 75%, respectively.

For the compound `Cc1cccc(-c2nc3cc(N=C=S)ccc3[nH]2)n1`, in [1], the result was inactive. For the same compound, the Activity in assay [2] is reported as 52%; in [3], 75%.

Consider `S=C=Nc1ccc2[nH]c(-c3ccccn3)nc2c1` [listing 2 of 2 here], for which the Activity in [6] is reported as 100%; in assay [7] it was 11%; in [2] it was 100%; in [3], 100%.

Take `[O-][n+]1ccccc1-c1nc2cc(N=C=S)ccc2[nH]1`: the Activity stood at 9% in assay [8] and 100% in assay [3]. For the same compound, the outcome in assay [1] was inactive.

With `c1ccc(-c2nc3ccccc3[nH]2)cc1`, in assay [1], the outcome was inactive. Moreover, the Activity in assay [2] is on record as 17%; in [3] it was 25%.

Take `CCCCc1ccc2[nH]c(NC(=O)OC)nc2c1`: the result in assay [9] and in assay [10] was Active.

For the compound `S=C=Nc1ccc2[nH]c(-c3cc(Cl)ccn3)nc2c1`, the result in assay [1] was inactive. Moreover, the figures for the Activity in assay [2] and in assay [3] were 0% and 75%, respectively.

For `Cl.S=C=Nc1ccc2[nH]c(-c3ccccn3)nc2c1`, the figures for the Activity in assay [2] and in [3] were 95% and 75%, respectively.

As to `S=C=Nc1cc2nc(-c3ccccn3)[nH]c2cc1Cl`, in assay [1], the outcome was inactive. The Activity in [2] worked out at 15%; in [3] it was 50%.

As for `c1ccc(-c2nc3ccccc3[nH]2)nc1`, in assay [1], the result was inactive. For the same compound, the results for the Activity in assay [2] and in [3] were 28% and 0%, respectively.

In the case of `S=C=Nc1cccc2[nH]c(-c3ccccn3)nc12`, in [1], the result was inactive. Further, the values for the Activity in assay [2] and in assay [3] were 83% and 25%, respectively.

In the case of `S=C=Nc1ccc2[nH]c(-c3ccncc3)nc2c1`, the result in assay [1] was inactive. For the same compound, the Activity in assay [2] and in assay [3] was 0% in each case.

`S=C=Nc1ccc2[nH]c(-c3cscn3)nc2c1`: the values for the Activity in [1] and in [3] were 90% and 100%, respectively.

Take `Cc1ccc(S(=O)(=O)O)cc1.S=C=Nc1ccc2[nH]c(-c3ccccn3)nc2c1`: the Activity in [2] came to 0%; in assay [3], 100%.

For the compound `Cn1c(-c2cccc[n+]2C)nc2cc(N=C=S)ccc21.[I-]`, in [1], the outcome was inactive. Moreover, in assay [3], the Activity turned out to be 0%.

As to `S=C=Nc1ccc2[nH]c(-c3cccnc3)nc2c1`, the outcome in [1] was inactive. Also, the Activity in [6] is 71%; in assay [3], 100%.

With `S=C=Nc1ccc2[nH]c(-c3ccccc3)nc2c1`, the result in assay [1] was inactive. Besides, the Activity in [2] is 0%; in assay [3], 100%.
